Source: PubChem BioAssay (several laboratories)
MsrA inhibitor: bovine MsrA inhibition; purified bovine MsrA, absorbance read-out; inhibition, % at 15.5 µM; hit rate 0.75% among 360,000; AID 651718;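 further: 0% = vehicle wells with enzyme and 100% = reference inhibitor wells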
procasp7 counter: counter-screen: procaspase-7 (human) activation. P55210. recombinant procaspase-7, Ac-DEVD-pNA absorbance 405 nm; D23A/D198A/D206A triple mutant, cannot self-cleave; scale: DMSO 0, 5 µM enzyme 100. activation, % at 8.5 µM. hit rate 0.093% among 330,000;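 active means percent activation above the screen-wide mean plus 3 SD, cut at about 25% in these data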
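Assay system: Uncleavable procaspase-7 mutant enzyme / Input: 2 µM procaspase-7 mutant as dispensed / Dosing: single nominal 8.5 µM compound dose, 0.8% DMSO final / Timing: 1 h enzyme–compound preincubation and 2 h substrate reaction, both 25 °C / Detection: p-Nitroaniline absorbance at 405 nm, read at 0 and 120 min / Replication: singlicate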
procasp3 activ: procaspase-3 (human) activation | P42574 | recombinant procaspase-3 D3A, Ac-DEVD-pNA absorbance 405 nm | activation, % at 8.5 µM | hit rate 0.11% among 330,000;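 active means activation above the mean of all tested compounds plus 3 SD, cut at about 21% in these data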;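 further: 0% = DMSO alone and 100% = DMSO wells spiked with extra 5 µM PC-3 D3A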
Target sequence (P42574 whole entry D9A/D28A/D175A): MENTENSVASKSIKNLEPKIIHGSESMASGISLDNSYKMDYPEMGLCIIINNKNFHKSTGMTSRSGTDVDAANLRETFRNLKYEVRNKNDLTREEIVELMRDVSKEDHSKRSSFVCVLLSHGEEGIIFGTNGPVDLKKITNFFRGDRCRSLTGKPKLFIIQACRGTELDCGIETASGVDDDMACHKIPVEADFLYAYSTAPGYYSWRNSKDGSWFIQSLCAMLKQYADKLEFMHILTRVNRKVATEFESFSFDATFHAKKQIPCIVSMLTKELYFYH
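System: Procaspase-3 D3A mutant. Medium: Zinc-free 300 mM NaCl, 50 mM HEPES, 0.01% Triton X-100. Schedule: 1 h preincubation plus 2 h reaction at 25 °C. Measured by: 405 nm absorbance of p-nitroaniline, reads at 0 and 120 min. Read-out: percent activation relative to control range.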
A1 inh: inhibitors of the anti-apoptotic protein A1, read as caspase activation. MEF A1-2A-BIM cells, Caspase-Glo 3/7 luminescence, 3 h; percent of clofoctol response, vehicle zero. caspase activation, % (concentration not given with the values). hit rate 0.066% among 330,000. AID 2462;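 active means over half of replicate activation scores above 10%, or exactly half above 10 with the replicate mean above 10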
MsrA act: bovine methionine sulfoxide reductase A activation; hit rate 0.3% among 360,000; activation, % at 10.6 µM; purified bovine MsrA, absorbance read-out; in the data active means activation above about 7.5%;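 further: 0% = vehicle and 100% = reference activator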
MsrA inh confirm: bovine MsrA inhibition, confirmed; hit rate 41% among 2,300; inhibition, % at 15.5 µM; shares compounds with MsrA inhibitor; purified bovine MsrA, absorbance read-out;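 further: coupled to thioredoxin reductase with NADPH and selenocystamine and DMSO as substrate; 0% = vehicle only and 100% = full effect of reference inhibitor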
* marks the source's active call; other numbers are inactive results. Shown are actives, neighbours in structure and some others; about 1.2% of the full set was active somewhere. Unless noted, no stated cut-off is given here; in the data, active means inhibition above about 4.5%; inactive means the rest.

How did O=C(NCc1ccccc1)[C@H]1CCCN1C(=O)[C@H]1CCCN1C(=O)c1cccc(Cl)c1 do in these assays?
MsrA inhibitor: -0.2

How did Cc1cc(OCC(=O)N2CCc3ccccc3C2)c2c(-c3ccccc3)cc(=O)oc2c1 do in these assays?
MsrA inhibitor: 14.9*; procasp7 counter: -0.1; procasp3 activ: -4.9; A1 inh: -0.2; MsrA act: -3.0; MsrA inh confirm: 14.0*

What do the screens show for `COC(=O)CCN(Cc1cccc(OC)c1OC)S(=O)(=O)c1ccccc1Br`?
MsrA inhibitor: -1.0

What do the screens show for `COc1ccc2c(c1)[C@@H](NC(=O)c1ccncc1)[C@@H]1Cc3ccccc3[C@H]21`?
MsrA inhibitor: -1.7

Results for Nc1[nH]c(C(=O)c2ccc(Cl)cc2)c(-c2ccc(Br)cc2)c1C(=O)NCc1ccc(Cl)cc1Cl ?
MsrA inhibitor: 0.3

How did CCCC(C(=O)Nc1nccs1)c1ccccc1 (configuration not stated) do in these assays?
MsrA inhibitor: 21.4*; procasp7 counter: 6.1; procasp3 activ: -6.9; A1 inh: 0.6; MsrA act: -3.0; MsrA inh confirm: 0.0

Results for CC(C)C[C@H](NC(=O)c1nccs1)C(=O)N1CCC[C@H]1C(=O)NCc1ccccc1 ?
MsrA inhibitor: -0.5

Results for O=C(N/N=C/c1ccc[nH]1)c1ccccc1O ?
MsrA inhibitor: 4.3; procasp7 counter: 2.6; procasp3 activ: -13.5; A1 inh: -4.7; MsrA act: -5.3

How did CN[C@H]1C[C@@H](c2ccccc2Br)N(C(C)=O)C[C@H]1CO do in these assays?
MsrA inhibitor: 0.0

What do the screens show for `CSc1ccc(/C=N/NC(=O)c2ccc(O)cc2)cc1`?
MsrA inhibitor: 7.9*; procasp7 counter: 1.4; procasp3 activ: 3.6; A1 inh: -5.4; MsrA act: -7.2; MsrA inh confirm: 5.8*

How did COc1ccccc1-c1cccc2c3c([nH]c12)[C@@H]1C[C@H]2[C@@H](C(=O)N1CC3)[C@H](C)ON2C do in these assays?
MsrA inhibitor: 0.1

How did Cc1nn(-c2ccccc2)c(N2CCCC2)c1/C=N/NC(=O)c1cc(-c2cccnc2)nc2ccccc12 do in these assays?
MsrA inhibitor: 4.7*; procasp7 counter: 12.8; procasp3 activ: 6.2; A1 inh: -0.2; MsrA act: -10.8; MsrA inh confirm: 0.9

What do the screens show for `N#C/C(=C/Nc1ccccc1C(=O)O)C(N)=O`?
MsrA inhibitor: 5.8*; procasp7 counter: 7.7; procasp3 activ: -5.0; A1 inh: -0.2; MsrA act: -8.8; MsrA inh confirm: 6.8*

Results for CCOC(=O)C1=C(COC(=O)c2sccc2C)NC(=O)NC1C (configuration not stated) ?
MsrA inhibitor: -0.2; procasp7 counter: -2.0; procasp3 activ: 7.6; A1 inh: 0.3; MsrA act: -3.2

Results for Cc1ccc2nc(-c3ccc(F)cc3)c(Cc3ccsc3)n2c1 ?
MsrA inhibitor: 1.0

What do the screens show for `CN1C2CCC1/C(=C\c1ccc(F)cc1)C(=O)/C2=C/c1ccc(F)cc1`?
MsrA inhibitor: 0.3; procasp7 counter: -4.3; procasp3 activ: 3.0; A1 inh: 0.5; MsrA act: -6.0

What do the screens show for `COc1ccc(C2CC(=O)C(c3ccccc3)=CN2Cc2ccccc2)cc1` (configuration not stated)?
MsrA inhibitor: 0.5

Results for CC(=O)Oc1cc(C)cc2oc(=O)cc(-c3ccccc3)c12 ?
MsrA inhibitor: 9.1*; procasp7 counter: 1.2; procasp3 activ: -0.3; A1 inh: 0.8; MsrA act: 0.8; MsrA inh confirm: 1.0

What do the screens show for `CN1/C(=C/C=N/n2cnnc2)C(C)(C)c2ccccc21`?
MsrA inhibitor: 4.8*; procasp7 counter: -1.6; procasp3 activ: 4.2; A1 inh: 0.3; MsrA act: -6.1; MsrA inh confirm: 4.3
